Several values for one entry are separate records, joined by “and”; a condition that tells them apart may be missing. Equal entries are not always repeated. Where two headings read alike, the source gives them in different places.
What was measured:
[1] = target: purified bovine cytochrome bc1 complex (Bos taurus, UniProt P00157+P13272); test: Cytochrome reduction by DBH2 in purified bovine cytochrome bc1 complex; assay type: biochemical
[2] = test system: H. anomala cells (alternative oxidase pathway); test: Induction of cyanide-resistant respiration in H. anomala cells; assay type: cell-based, Hansenula (Pichia) anomala; details: 10 μM inhibitor, cells shaken aerobically at 30°C for 2 hours; None = 0.181
[3] = test system: rat liver mitochondria; test: Succinate-dependent O2 uptake activity in rat liver mitochondria; assay type: biochemical
[4] = target: T1, Rieske iron-sulfur protein of Rb. capsulatus cytochrome bc1 complex (Rhodobacter capsulatus, UniProt D5ANZ2+D5ANZ3); test: EPR spectra of the reduced Rieske iron-sulfur protein in chromatophore membranes; assay type: binding; details: 10 to 30 μM inhibitor, ascorbate-reduced chromatophore membranes, 20 K
T1 sequence (D5ANZ3 1-437): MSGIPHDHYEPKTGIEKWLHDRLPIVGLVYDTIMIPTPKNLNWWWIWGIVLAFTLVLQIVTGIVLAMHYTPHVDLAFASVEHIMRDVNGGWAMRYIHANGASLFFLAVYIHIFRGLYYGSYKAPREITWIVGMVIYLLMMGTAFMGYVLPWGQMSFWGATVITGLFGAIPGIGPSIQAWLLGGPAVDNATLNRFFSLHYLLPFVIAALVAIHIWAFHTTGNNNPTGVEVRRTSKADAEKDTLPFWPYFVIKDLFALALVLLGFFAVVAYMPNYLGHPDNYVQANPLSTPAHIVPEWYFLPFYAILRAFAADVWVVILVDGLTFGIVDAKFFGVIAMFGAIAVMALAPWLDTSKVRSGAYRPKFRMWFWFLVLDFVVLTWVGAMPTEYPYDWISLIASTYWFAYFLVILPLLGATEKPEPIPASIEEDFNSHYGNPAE
T1 sequence (D5ANZ2 1-191): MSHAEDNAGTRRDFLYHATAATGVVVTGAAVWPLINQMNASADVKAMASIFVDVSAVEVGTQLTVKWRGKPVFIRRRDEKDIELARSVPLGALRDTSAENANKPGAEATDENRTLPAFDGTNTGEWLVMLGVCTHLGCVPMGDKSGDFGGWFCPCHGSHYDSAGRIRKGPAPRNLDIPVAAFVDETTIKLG
T1 sequence (D5ANZ4 22-279 partner): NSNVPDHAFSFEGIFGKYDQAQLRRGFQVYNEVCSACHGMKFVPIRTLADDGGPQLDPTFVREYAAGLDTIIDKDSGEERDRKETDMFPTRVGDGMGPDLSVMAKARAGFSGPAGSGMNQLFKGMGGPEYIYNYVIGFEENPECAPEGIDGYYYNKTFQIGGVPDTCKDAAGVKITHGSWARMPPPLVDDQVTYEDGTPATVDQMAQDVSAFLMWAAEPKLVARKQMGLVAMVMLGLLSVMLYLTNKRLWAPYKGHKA

[5] = test system: H. anomala mitochondria; test: Superoxide anion generation in H. anomala mitochondria; assay type: biochemical, Hansenula (Pichia) anomala
How it was run: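 Pre-incubated at 30°C in a chemiluminescence reader, then succinate added and inhibitors added in sequence. Read-out was the chemiluminescence peak-height increase sensitive to 0.5 µM superoxide dismutase.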

[6] = test system: cytochrome b in H. anomala mitochondria; test: Reduction of cytochrome b in H. anomala mitochondria; assay type: biochemical, Hansenula (Pichia) anomala
[7] = target: T2, Rb. capsulatus cytochrome bc1 complex (Rhodobacter capsulatus, UniProt D5ANZ2+D5ANZ3); assay type: biochemical; details: for Inhibition of re-reduction of cytochromes c (Qo site forward reaction): pH 7.0, Eh 100 mV
T2 sequence (D5ANZ3 1-437): T1 sequence (D5ANZ3 1-437)
T2 sequence (D5ANZ2 1-191): T1 sequence (D5ANZ2 1-191)
T2 sequence (D5ANZ4 22-279 partner): T1 sequence (D5ANZ4 22-279 partner)
How it was run: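 Rb. capsulatus chromatophores normalised to reaction centre (0.28 µM), with redox mediators and 2.5 µM valinomycin. Qo forward: 50 mM MOPS pH 7.0, 100 mM KCl, Eh 100 mV. Qi reverse: 50 mM glycine-NaOH pH 9.5, 100 mM KCl, 10 µM myxothiazol, Eh 125 mV.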

[8] = 10 μM inhibitor added after 15 mM succinate
[9] = 10 μM inhibitor added after 15 mM succinate + 10 μM antimycin A3
[10] = 10 μM antimycin A3 added after 15 mM succinate + 10 μM ascochlorin

CCCCCC[C@H]1C(=O)O[C@H](C)[C@H](NC(=O)c2cccc(NC=O)c2O)C(=O)O[C@@H](C)[C@@H]1OC(=O)CC(C)C [antimycin A]
Extent of rapid reduction of cytochrome bL ([1]; 3 μM bovine bc1, 30 μM antimycin A, DBH2 25 μM): about 20% | Level of cytochrome b reduction after reoxidation ([1]; 30 μM antimycin A, within a few minutes): about 10%

Funiculosin
CN−-resistant O2 uptake activity [2]: 3.12 nmol O2/min/mg wet cells

O=C1C(O)=C([C@H]2CC[C@H](c3ccc(Cl)cc3)CC2)C(=O)c2ccccc21 [Atovaquone]
CN−-resistant O2 uptake activity [2]: 0.202 nmol O2/min/mg wet cells

CCCCCCCCCC1=C(O)C(=O)c2scnc2C1=O [NHDBT, nonylhydroxydioxobenzothiazole]
CN−-resistant O2 uptake activity [2]: 0.225 nmol O2/min/mg wet cells

C/C=C(C)/C=C/C=C/[C@H](OC)[C@@H](C)[C@@H](OC)[C@@H](C)CCc1oc2c(O)c(OC)cc(OC)c2c(=O)c1C [Stigmatellin]
CN−-resistant O2 uptake activity [2]: 0.433 nmol O2/min/mg wet cells

CC(=CCc1c(O)cc(C)c(C=O)c1O)CCC1(C)C(C)CCC(=O)C1C (centres unmarked) [LL-Z1272 ε]
Inhibition relative to that seen using ascochlorin [3]: about 1/300

CC(/C=C/[C@@]1(C)[C@H](C)CCC(=O)[C@@H]1C)=C\Cc1c(O)c(Cl)c(C)c(C=O)c1O [Ascochlorin]
Extent of rapid reduction of cytochrome c1 ([1]; 3 μM bovine bc1, 31 μM ascochlorin, DBH2 25 μM, by the first spectrum): about 20% | Rapid reduction of cytochrome bH and c1 ([1]; ascochlorin and antimycin both present, 240 μM ascochlorin): about half | Further decrease of the extent of the fast reactions ([1]; ascochlorin increased from 31 to 360 μM, compared to Fig. 4C): about a factor of two | CN−-resistant O2 uptake activity [2]: 7.42 nmol O2/min/mg wet cells | Effect on the Rieske ISP gx EPR transition [4]: changes the gx transition | Chemiluminescence Intensity (superoxide anion generation) [5, 8]: 2.6 10^5 counts/min | Chemiluminescence Intensity (superoxide anion generation) [5, 9]: 4.6 10^5 counts/min | ΔA 560–575 × 10^2 (cytochrome b reduction) [6, 8]: 0.92 | ΔA 560–575 × 10^2 (cytochrome b reduction) [6, 9]: 0.85 | Inhibition of re-reduction of cytochromes c (Qo site forward reaction) ([7]; 1 μM): partially | Inhibition of re-reduction of cytochromes c (Qo site forward reaction) ([7]; 10 μM): fully | Inhibition of Qi site-mediated cytochrome b reduction (reverse reaction) ([7]; 1 or 10 μM, 10 μM myxothiazol, pH 9.5, Eh 125 mV): completely inhibited

CO/C(=C/C(N)=O)[C@H](C)[C@H](/C=C/c1csc(-c2csc([C@@H](C)/C=C/C=C/C(C)C)n2)n1)OC [Myxothiazol]
CN−-resistant O2 uptake activity [2]: 0.375 nmol O2/min/mg wet cells | Chemiluminescence Intensity (superoxide anion generation) [5, 9]: 5.4 10^5 counts/min | ΔA 560–575 × 10^2 (cytochrome b reduction) [6, 8]: 1.16 | ΔA 560–575 × 10^2 (cytochrome b reduction) [6, 9]: 1.03

CCCC[C@H]1C(=O)O[C@H](C)[C@H](NC(=O)c2cccc(NC=O)c2O)C(=O)O[C@@H](C)[C@@H]1OC(=O)CC(C)C [Antimycin A3]
CN−-resistant O2 uptake activity [2]: 7.77 nmol O2/min/mg wet cells | Chemiluminescence Intensity (superoxide anion generation) [5, 10]: 3.6 10^5 counts/min | Chemiluminescence Intensity (superoxide anion generation) [5, 8]: 8.8 10^5 counts/min and 9.1 10^5 counts/min | ΔA 560–575 × 10^2 (cytochrome b reduction) [6, 10]: 0.94 | ΔA 560–575 × 10^2 (cytochrome b reduction) ([6]; 10 μM antimycin A3 added after 15 mM succinate + 10 μM myxothiazol): 1.08 | ΔA 560–575 × 10^2 (cytochrome b reduction) [6, 8]: 1.27 and 1.28

Source: article PMC2819552 (Biochimica et biophysica acta, 2009)
